How the values were obtained:
[1] = biological target: Delta-type opioid receptor (Rattus norvegicus, UniProt P33533); experiment: Inhibition of [3H]-DPDPE binding to Opioid receptor delta 1 of rat brain membranes; assay type: cell membranes, Membrane
Outline: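 Rat brain membranes were prepared as a sucrose homogenate, spun at 1000g, and washed twice in 50 mM Tris-HCl pH 7.4 with 5 mM MgCl2, BSA 2 mg/mL and bacitracin 20 µg/mL. They were incubated with [3H]DPDPE and at least 10 freshly prepared peptide concentrations for 180 min at 25 °C. Bound ligand was separated by rapid filtration on PEI-pretreated GF/B filters.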

Rattus norvegicus = organism: Rattus norvegicus; experiment: Compound was evaluated for the inhibition of binding of [125I]CGP23996 to rat brain membranes; parameters: species or system Membrane
Outline: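 Whole brains from adult Sprague-Dawley rats (150–200 g) were homogenized 10% w/v in 0.32 M sucrose, spun at 1000g for 10 min, and resuspended in 50 mM Tris-HCl pH 7.4 with 5 mM MgCl2, BSA 2 mg/mL and bacitracin 20 µg/mL (done twice). Membranes were incubated with 0.2 nM [125I]CGP23,996 and ≥10 analogue concentrations for 120 min at 25 °C. Filtration was through 0.1% PEI-treated GF/B filters.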

Mu-type opioid receptor = Mu-type opioid receptor (Rattus norvegicus, UniProt P33535); experiment: Inhibition of binding of [3H]-naloxone to Opioid receptor mu 1 of rat brain membranes; assay type: cell membranes, Membrane
Chain of Mu-type opioid receptor (P33535 whole entry): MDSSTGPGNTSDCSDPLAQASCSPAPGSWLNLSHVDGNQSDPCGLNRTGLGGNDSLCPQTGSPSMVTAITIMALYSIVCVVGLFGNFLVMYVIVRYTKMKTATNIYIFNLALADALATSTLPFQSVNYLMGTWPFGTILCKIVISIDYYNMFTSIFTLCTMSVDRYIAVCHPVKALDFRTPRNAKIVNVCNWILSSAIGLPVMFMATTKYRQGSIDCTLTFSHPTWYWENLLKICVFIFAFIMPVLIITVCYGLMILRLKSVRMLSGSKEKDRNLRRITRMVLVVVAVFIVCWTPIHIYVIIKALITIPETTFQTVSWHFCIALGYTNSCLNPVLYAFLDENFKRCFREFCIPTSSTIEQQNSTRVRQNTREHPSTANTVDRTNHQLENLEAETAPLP
Outline: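 The [3H]naloxone (1 nM) displacement used washed Sprague-Dawley rat brain membranes in 50 mM Tris-HCl pH 7.4 containing MgCl2 5 mM, BSA and bacitracin. Incubation ran 120 min at 25 °C across ≥10 analogue concentrations. Binding was terminated by filtration through GF/B filters soaked in 0.1% polyethylenimine. IC50 is mean ± SD of at least three duplicate runs.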

[2] = biological target: Opioid receptors; mu & delta (Rattus norvegicus) (UniProt P33533+P33535); experiment: Ratio of receptor binding inhibitory concentrations against mu and delta opioid receptors from rat brain as IC50 (vs [3H]-DPDPE) / IC50 (vs [3H]naloxone)
Chain of Opioid receptors; mu & delta (Rattus norvegicus) (P33533 whole entry, looked up): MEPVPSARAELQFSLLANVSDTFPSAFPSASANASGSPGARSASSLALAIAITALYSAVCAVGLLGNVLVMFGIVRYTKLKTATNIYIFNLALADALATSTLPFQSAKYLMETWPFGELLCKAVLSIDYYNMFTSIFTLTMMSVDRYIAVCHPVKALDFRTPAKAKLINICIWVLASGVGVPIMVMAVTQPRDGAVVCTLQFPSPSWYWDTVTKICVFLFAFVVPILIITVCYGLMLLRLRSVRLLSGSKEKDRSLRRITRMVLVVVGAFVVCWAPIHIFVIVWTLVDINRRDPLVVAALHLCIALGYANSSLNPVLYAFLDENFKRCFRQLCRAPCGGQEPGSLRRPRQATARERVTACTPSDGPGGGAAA
Chain of Opioid receptors; mu & delta (Rattus norvegicus) (P33535 whole entry, looked up): as the sequence (P33535 whole entry) above
Outline: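 The ratio is IC50 against [3H]DPDPE (rat brain membranes, 180 min, 25 °C) divided by IC50 against 1 nM [3H]naloxone (120 min, 25 °C). Both assays used Tris-HCl pH 7.4 buffer with MgCl2, BSA and bacitracin, and filtration on PEI-treated GF/B filters.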

[3] = Ratio of receptor binding inhibitory concentrations against somatostatin receptors and mu opioid receptors from rat brain […] / IC50(vs [3H]naloxone)

Chain of Delta-type opioid receptor (P33533 whole entry): as the sequence (P33533 whole entry, looked up) above

Compound: C[C@@H](O)[C@H](NC(=O)[C@H]1NC(=O)[C@H]([C@@H](C)O)NC(=O)[C@H](CCCCN)NC(=O)[C@@H](Cc2c[nH]c3ccccc23)NC(=O)[C@H](Cc2ccc(O)cc2)NC(=O)[C@@H](NC(=O)[C@H](N)c2ccccc2)CSSC1(C)C)C(N)=O
- IC50 [1]: 2800 nM
- IC50 (Rattus norvegicus): 2300 nM
- IC50 (Mu-type opioid receptor): 350 nM

Compound: C[C@@H](O)[C@H](NC(=O)[C@H]1NC(=O)[C@H]([C@@H](C)O)NC(=O)[C@H](CCCCN)NC(=O)[C@@H](Cc2c[nH]c3ccccc23)NC(=O)[C@H](Cc2ccc(O)cc2)NC(=O)[C@@H](NC(=O)[C@H](N)Cc2ccccc2)CSSC1(C)C)C(N)=O
- IC50 [1]: 8400 nM
- IC50 (Rattus norvegicus): 690 nM
- IC50 (Mu-type opioid receptor): 3.7 nM

Compound: C[C@@H](O)[C@H](NC(=O)[C@@H]1CSSC[C@H](NC(=O)[C@H](N)Cc2ccc(O)cc2)C(=O)N[C@@H](Cc2ccc(O)cc2)C(=O)N[C@H](Cc2c[nH]c3ccccc23)C(=O)N[C@@H](CCCCN)C(=O)N[C@@H]([C@@H](C)O)C(=O)N1)C(=O)O
- IC50 [1]: 27500 nM
- IC50 (Rattus norvegicus): 18500 nM
- IC50 (Mu-type opioid receptor): 9100 nM

Compound: CCCC[C@@H]1NC(=O)[C@@H](Cc2c[nH]c3ccccc23)NC(=O)[C@H](Cc2ccc(O)cc2)NC(=O)[C@@H](NC(=O)[C@H](N)Cc2ccccc2)CSSC(C)(C)[C@@H](C(=O)N[C@H](C(N)=O)[C@@H](C)O)NC(=O)[C@H]([C@@H](C)O)NC1=O
- IC50 [1]: 5600 nM
- IC50 (Mu-type opioid receptor): 9.6 nM

Compound: CC(C)[C@H]1NC(=O)[C@H](CCCCN)NC(=O)[C@@H]([C@@H](C)O)NC(=O)[C@H](Cc2ccc(O)cc2)NC(=O)[C@@H](NC(=O)[C@H](N)Cc2ccccc2)CSSC(C)(C)[C@H](C(=O)N[C@H](C(N)=O)[C@@H](C)O)NC1=O
- Ratio [2]: 360

Compound: CCCC[C@@H]1NC(=O)[C@@H](Cc2c[nH]c3ccccc23)NC(=O)[C@H](Cc2ccc(O)cc2)NC(=O)[C@@H](NC(=O)[C@H](N)Cc2ccccc2)CSSC(C)(C)[C@H](C(=O)N[C@H](C(N)=O)[C@@H](C)O)NC(=O)[C@@H]([C@@H](C)O)NC1=O
- Ratio [2]: 580

Compound: C[C@@H](O)[C@H](NC(=O)[C@H]1NC(=O)[C@H]([C@@H](C)O)NC(=O)[C@H](CCCN=C(N)N)NC(=O)[C@@H](Cc2c[nH]c3ccccc23)NC(=O)[C@H](Cc2ccc(O)cc2)NC(=O)[C@@H](NC(=O)[C@H](N)Cc2ccccc2)CSSC1(C)C)C(N)=O
- IC50 [1]: 4500 nM
- IC50 (Rattus norvegicus): 14300 nM
- IC50 (Mu-type opioid receptor): 3.5 nM

Compound: C[C@@H](O)[C@H](NC(=O)[C@@H]1NC(=O)[C@@H]([C@@H](C)O)NC(=O)[C@H](CCCCN)NC(=O)[C@@H](Cc2c[nH]c3ccccc23)NC(=O)[C@H](Cc2ccc(O)cc2)NC(=O)[C@@H](NC(=O)[C@H](N)c2ccccc2)CSSC1(C)C)C(N)=O
- Ratio [2]: 8
- Ratio [3]: 6.6

Compound: C[C@@H](O)[C@H](NC(=O)[C@H]1NC(=O)[C@H]([C@@H](C)O)NC(=O)[C@H](CCCN)NC(=O)[C@@H](Cc2c[nH]c3ccccc23)NC(=O)[C@H](Cc2ccc(O)cc2)NC(=O)[C@@H](NC(=O)[C@H](N)Cc2ccccc2)CSSC1(C)C)C(N)=O
- IC50 [1]: 13500 nM
- IC50 (Rattus norvegicus): 24300 nM

Compound: CC(C)[C@@H]1NC(=O)[C@H](CCCCN)NC(=O)[C@@H](Cc2c[nH]c3ccccc23)NC(=O)[C@H](Cc2ccc(O)cc2)NC(=O)[C@@H](NC(=O)[C@H](N)Cc2ccccc2)CSSC(C)(C)[C@@H](C(=O)NC(C(N)=O)[C@@H](C)O)NC1=O (stereo in doubt)
- IC50 [1]: 2000 nM
- IC50 (Mu-type opioid receptor): 5.5 nM

Compound: C[C@@H](O)[C@H](NC(=O)[C@H]1NC(=O)[C@H]([C@@H](C)O)NC(=O)[C@H](CCCCN)NC(=O)[C@H](Cc2c[nH]c3ccccc23)NC(=O)[C@H](Cc2ccc(O)cc2)NC(=O)[C@@H](NC(=O)[C@H](N)Cc2ccccc2)CSSC1(C)C)C(N)=O
- IC50 [1]: > 70000 nM
- IC50 (Rattus norvegicus): 740 nM
- IC50 (Mu-type opioid receptor): 1350 nM

Compound: C[C@@H](O)[C@H](NC(=O)[C@@H]1NC(=O)[C@@H]([C@@H](C)O)NC(=O)[C@H](CCCCN)NC(=O)[C@H](Cc2c[nH]c3ccccc23)NC(=O)[C@H](Cc2ccc(O)cc2)NC(=O)[C@@H](NC(=O)[C@H](N)Cc2ccccc2)CSSC1(C)C)C(N)=O
- Ratio [2]: > 52
- Ratio [3]: 0.55

Compound: C[C@@H](O)[C@H](NC(=O)[C@H]1CSSC[C@H](NC(=O)[C@H](N)Cc2ccc(O)cc2)C(=O)N[C@@H](Cc2ccc(O)cc2)C(=O)N[C@H](Cc2c[nH]c3ccccc23)C(=O)N[C@@H](CCCCN)C(=O)N[C@H]([C@@H](C)O)C(=O)N1)C(=O)O
- Ratio [2]: 3
- Ratio [3]: 2

Compound: C[C@@H](O)[C@H](NC(=O)[C@H]1CSSC(C)(C)[C@H](NC(=O)[C@H](N)c2ccccc2)C(=O)N[C@@H](Cc2ccccc2)C(=O)N[C@H](Cc2c[nH]c3ccccc23)C(=O)N[C@@H](CCCCN)C(=O)N[C@H]([C@@H](C)O)C(=O)N1)C(=O)O
- Ratio [2]: 15
- Ratio [3]: 0.45

Compound: C[C@@H](O)[C@H](NC(=O)[C@@H]1NC(=O)CNC(=O)[C@H](CCCCN)NC(=O)[C@@H](Cc2c[nH]c3ccccc23)NC(=O)[C@H](Cc2ccc(O)cc2)NC(=O)[C@@H](NC(=O)[C@H](N)Cc2ccccc2)CSSC1(C)C)C(N)=O
- Ratio [2]: 110
- Ratio [3]: 25

Compound: C[C@@H](O)[C@H](NC(=O)[C@@H]1CSSC(C)(C)[C@H](NC(=O)[C@H](N)c2ccccc2)C(=O)N[C@@H](Cc2ccccc2)C(=O)N[C@H](Cc2c[nH]c3ccccc23)C(=O)N[C@@H](CCCCN)C(=O)N[C@@H]([C@@H](C)O)C(=O)N1)C(=O)O
- IC50 [1]: 32000 nM
- IC50 (Rattus norvegicus): 947 nM
- IC50 (Mu-type opioid receptor): 2100 nM

Compound: C[C@H](N)C(=O)NCC(=O)N[C@H]1CSSC[C@@H](C(=O)O)NC(=O)[C@H](CO)NC(=O)[C@H]([C@@H](C)O)NC(=O)[C@H](Cc2ccccc2)NC(=O)[C@H]([C@@H](C)O)NC(=O)[C@H](CCCCN)NC(=O)[C@H](Cc2c[nH]c3ccccc23)NC(=O)[C@H](Cc2ccccc2)NC(=O)[C@H](Cc2ccccc2)NC(=O)[C@H](CC(N)=O)NC(=O)[C@H](CCCCN)NC1=O
- Ratio [3]: 0.0003

Compound: C[C@@H](O)[C@H](NC(=O)[C@@H]1NC(=O)[C@@H]([C@@H](C)O)NC(=O)[C@H](CCCCN)NC(=O)[C@@H](Cc2c[nH]c3ccccc23)NC(=O)[C@H](Cc2ccc(O)cc2)NC(=O)[C@@H](NC(=O)[C@H](N)Cc2ccccc2)CSSC1(C)C)C(N)=O
- Ratio [2]: 2250
- Ratio [3]: 187

Compound: C[C@@H](O)[C@H](NC(=O)[C@H]1NC(=O)CNC(=O)[C@H](CCCCN)NC(=O)[C@@H](Cc2c[nH]c3ccccc23)NC(=O)[C@H](Cc2ccc(O)cc2)NC(=O)[C@@H](NC(=O)[C@H](N)Cc2ccccc2)CSSC1(C)C)C(N)=O
- IC50 [1]: 58000 nM
- IC50 (Rattus norvegicus): 13300 nM
- IC50 (Mu-type opioid receptor): 539 nM

Compound: C[C@@H](O)[C@H](NC(=O)[C@@H]1NC(=O)[C@@H]([C@@H](C)O)NC(=O)[C@H](CCCN=C(N)N)NC(=O)[C@@H](Cc2c[nH]c3ccccc23)NC(=O)[C@H](Cc2ccc(O)cc2)NC(=O)[C@@H](NC(=O)[C@H](N)Cc2ccccc2)CSSC1(C)C)C(N)=O
- Ratio [2]: 1300
- Ratio [3]: 4090

— ChEMBL document CHEMBL1123370, “Design and synthesis of conformationally constrained somatostatin analogues with high potency and specificity for mu opioid receptors” (J Med Chem, 1986)
